Measurements published in ChEMBL document CHEMBL1208669, “Synthesis of 2-(pyrimidin-2-yl)-1-phenyl-2,3,4,9-tetrahydro-1H-beta-carbolines as antileishmanial agents” (Eur J Med Chem, 2010).
Converted amounts (≈) assume the structure as drawn. The source made the active and inactive calls. The calls are words filed in the database; no cut-off is given here.

Experiments:
[1] = test system: Leishmania donovani; experiment: Antileishmanial activity against promastigotes of Leishmania donovani MHOM/IN/80/Dd8 after 72 hrs by luciferase reporter gene assay relative to control; format: functional
Outline: (§1)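 Dd8 promastigotes transfected with firefly luciferase were kept in medium 199 + 10% FCS with antibiotics under G418. Late-log cells were incubated 72 h with serial drug dilutions, with parallel DMSO dilutions as controls. An aliquot was mixed 1:1 with Steady Glo and luminescence read as RLU. % inhibition = (N − n) × 100/N versus untreated control RLU; tested as serial dilutions or single concentration.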

[2] = test system: Leishmania donovani; experiment: Antileishmanial activity against amastigote of Leishmania donovani MHOM/IN/80/Dd8 infected in mouse J774A1 cells at 0.25 to 10 ug/ml after 72 hrs by luciferase reporter gene assay; format: functional, organism-based; details: j774.a1
Outline: (§2)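 J774A.1 macrophages were seeded at 1.5 × 10⁴ cells/well in RPMI-1640 + 10% FCS, 37 °C, CO₂, for 24 h. They were then infected with stationary-phase luciferase-transfected Dd8 promastigotes (2.25 × 10⁵/well), which transform to amastigotes. Compounds (0.25–10 range) were added in fresh medium for 72 h. Medium was removed, PBS and Steady Glo added, and luminescence read. Inhibition vs untreated controls; IC50 by logit regression.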

[3] = test system: DU-145; experiment: Cytotoxicity against human DU145 cells up to 50 ug/ml by MTT assay; format: functional, cell-based
[4] = test system: MCF7; experiment: Cytotoxicity against human MCF7 cells up to 50 ug/ml by MTT assay; format: functional, cell-based
[5] = test system: KB; experiment: Cytotoxicity against human KB cells up to 50 ug/ml by MTT assay; format: functional, cell-based
[6] = test system: C-33-A; experiment: Cytotoxicity against human C33A cells up to 50 ug/ml by MTT assay; format: functional, cell-based
[7] = test system: Vero; experiment: Cytotoxicity against african green monkey Vero cells up to 50 ug/ml by MTT assay; format: cell-based; details: chlorocebus sabaeus
[8] = test system: Leishmania donovani; experiment: Antileishmanial activity against amastigote of Leishmania donovani MHOM/IN/80/Dd8 infected in mouse J774A1 cells after 72 hrs by luciferase reporter gene assay; format: functional, organism-based; details: MHOM/IN/80/Dd8, J774.A1, 72 h; outline: as §2
[9] = Cytotoxicity against mouse J774A1 cells after 72 hrs by MTT assay; format: cell-based, J774.A1
Outline: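 J774A.1 cells were grown in RPMI + 10% FCS with gentamycin. Exponential cells (1 × 10⁴/well) were exposed to a range of drug concentrations (DMSO stocks diluted in complete medium) for 72 h at 37 °C in humidified CO₂/air. MTT was added, formazan dissolved in DMSO after 15 min shaking, and absorbance read at 544 nm. CC50 is the 50% viability reduction versus medium-only cells.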

[10] = (§3) Selectivity index, ratio of CC50 for mouse J774A1 cells to IC50 for amastigote of Leishmania donovani MHOM/IN/80/Dd8; format: functional, J774.A1
Outline: (§4)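 Ratio of CC50 (J774A.1 MTT, 72 h) to IC50 against intracellular amastigotes in J774A.1 macrophages (luciferase read-out, 72 h).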

[11] = test system: DU-145; experiment: Cytotoxicity against human DU145 cells by MTT assay; format: functional, cell-based
[12] = test system: MCF7; experiment: Cytotoxicity against human MCF7 cells by MTT assay; format: functional, cell-based
[13] = test system: KB; experiment: Cytotoxicity against human KB cells by MTT assay; format: functional, cell-based
[14] = test system: C-33-A; experiment: Cytotoxicity against human C33A cells by MTT assay; format: functional, cell-based
[15] = test system: Vero; experiment: Cytotoxicity against african green monkey Vero cells by MTT assay; format: cell-based; details: chlorocebus sabaeus
[16] = test system: Leishmania donovani; experiment: Antileishmanial activity against Leishmania donovani; format: functional, organism-based
[17] = test system: J774.A1; experiment: as §3; format: functional; outline: as §4
[18] = test system: Leishmania donovani; experiment: Antileishmanial activity against promastigotes of Leishmania donovani MHOM/IN/80/Dd8 at 500 ug/ml after 72 hrs by luciferase reporter gene assay relative to control; format: functional, organism-based; outline: as §1

IC50 [2] | IC50 [8] | IC50 ([8]; read-out: IC50) | IC50 [16] | Compound | inhibition (INH) [1] | Activity [3] | Activity [4] | Activity [5] | Activity [6] | Activity [7] | CC50 at 72 h [9] | Ratio CC50/IC50 [10] | IC50 [11] | IC50 [12] | IC50 [13] | IC50 [14] | IC50 [15] | CC50 at 72 h ([9]; read-out: CC50) | Ratio CC50/IC50 [17] | inhibition [18]
Not Active |  |  |  | COc1ccc(OC)c(C2c3[nH]c4ccccc4c3CCN2c2nc(Cl)cc(Cl)n2)c1 (racemic) | 85.34% | inactive | inactive | inactive | inactive | Non-toxic |  |  |  |  |  |  |  |  |  | 
Not Active |  |  |  | COc1ccc(C2c3[nH]c4ccccc4c3CCN2c2nc(N3CCOCC3)cc(N3CCOCC3)n2)cc1OC (racemic) | 85.31% | inactive | inactive | inactive | inactive | Non-toxic |  |  |  |  |  |  |  |  |  | 
Not Active |  |  |  | COc1ccc(C2c3[nH]c4ccccc4c3CCN2c2nc(Cl)cc(Cl)n2)c(OC)c1 (racemic) | 54.14% | inactive | inactive | inactive | inactive | Non-toxic |  |  |  |  |  |  |  |  |  | 
 | 4.46 µg/mL (≈ 10.5 µM) |  |  | CCc1ccc(C2c3[nH]c4ccccc4c3CCN2c2nc(Cl)cc(Cl)n2)cc1 (racemic) | 60.24% |  |  |  |  |  | 30.7 µg/mL (≈ 72.4 µM) | 6.87 | 23 µg/mL (≈ 54.3 µM) | 32.4 µg/mL (≈ 76.5 µM) | 22.8 µg/mL (≈ 53.9 µM) | 19.8 µg/mL (≈ 46.8 µM) | 37.8 µg/mL (≈ 89.3 µM) |  |  | 
 |  | 0.49 µg/mL (≈ 0.865 µM) |  | CN1CCN(c2cc(N3CCN(C)CC3)nc(N3CCc4c([nH]c5ccccc45)C3c3ccc4c(c3)OCO4)n2)CC1 (racemic) | 99.96% |  |  |  |  |  |  | 5.71 | 1.5 µg/mL (≈ 2.65 µM) | 1.2 µg/mL (≈ 2.12 µM) | 2 µg/mL (≈ 3.53 µM) | 1.1 µg/mL (≈ 1.94 µM) | 2.6 µg/mL (≈ 4.59 µM) | 2.8 µg/mL (≈ 4.94 µM) |  | 
Not Active |  |  |  | COc1cccc(C2c3[nH]c4ccccc4c3CCN2c2nc(Cl)cc(Cl)n2)c1 (racemic) | 44.33% | inactive | inactive | inactive | inactive | Non-toxic |  |  |  |  |  |  |  |  |  | 
 |  | 3.05 µg/mL (≈ 7.47 µM) |  | c1ccc2c(CCNc3nc(N4CCOCC4)cc(N4CCOCC4)n3)c[nH]c2c1 | 99.72% |  |  |  |  | Non-toxic |  | 6.34 |  |  |  |  |  | 19.4 µg/mL (≈ 47.4 µM) |  | 
Not Active |  |  |  | COc1ccccc1C1c2[nH]c3ccccc3c2CCN1c1nc(Cl)cc(Cl)n1 (racemic) | 38.79% | inactive | inactive | inactive | inactive | Non-toxic |  |  |  |  |  |  |  |  |  | 
 |  | 0.48 µg/mL (≈ 0.807 µM) |  | CCN1CCN(c2cc(N3CCN(CC)CC3)nc(N3CCc4c([nH]c5ccccc45)C3c3ccc4c(c3)OCO4)n2)CC1 (racemic) | 99.94% |  |  |  |  |  |  | 5.2 | 6.2 µg/mL (≈ 10.4 µM) | 3.6 µg/mL (≈ 6.05 µM) | 4.5 µg/mL (≈ 7.57 µM) | 4.1 µg/mL (≈ 6.89 µM) | 5.9 µg/mL (≈ 9.92 µM) | 2.5 µg/mL (≈ 4.2 µM) |  | 
 |  | 7.79 µg/mL (≈ 16.4 µM) |  | Clc1cc(Cl)nc(N2CCc3c([nH]c4ccccc34)C2c2cccc(Br)c2)n1 (racemic) | 79.65% |  |  |  |  |  |  | 1.81 | 15.8 µg/mL (≈ 33.3 µM) | 23.4 µg/mL (≈ 49.3 µM) | 15.6 µg/mL (≈ 32.9 µM) | 21.7 µg/mL (≈ 45.8 µM) | 24.3 µg/mL (≈ 51.2 µM) | 14 µg/mL (≈ 29.6 µM) |  | 
Not Active |  |  |  | Clc1cc(Cl)nc(N2CCc3c([nH]c4ccccc34)C2c2ccc(OCc3ccccc3)cc2)n1 (racemic) | 36.85% | inactive | inactive | inactive | inactive | Non-toxic |  |  |  |  |  |  |  |  |  | 
 |  | 7.34 µg/mL (≈ 23.9 µM) |  | Clc1cc(Cl)nc(NCCc2c[nH]c3ccccc23)n1 | 99.78% | inactive | inactive | inactive | inactive | Non-toxic |  | 2.8 |  |  |  |  |  | 20.6 µg/mL (≈ 67 µM) |  | 
Not Active |  |  |  | COc1cc(OC)cc(C2c3[nH]c4ccccc4c3CCN2c2nc(Cl)cc(Cl)n2)c1 (racemic) | 90.57% | inactive | inactive | inactive | inactive | Non-toxic |  |  |  |  |  |  |  |  |  | 
 |  |  | > 0.3 µg/mL | C=CC1CN2CCc3c([nH]c4ccccc34)[C@@H]2C[C@@H]1[C@@H](C(=O)OC)[C@H]1NCCc2c1[nH]c1ccccc21 (stereo partly specified) [BUCHTIENINE] |  |  |  |  |  |  |  |  |  |  |  |  |  |  |  | 
 |  | 3.81 µg/mL (≈ 7.85 µM) |  | COc1cc(C2c3[nH]c4ccccc4c3CCN2c2nc(Cl)cc(Cl)n2)cc(OC)c1OC (racemic) | 81.68% | inactive | inactive | inactive | inactive | Non-toxic |  |  |  |  |  |  |  |  |  | 
 |  |  |  | sodiumstilbogluconate |  |  |  |  |  |  |  |  |  |  |  |  |  |  | 6.38 | 40%
 |  | 3.57 µg/mL (≈ 8.39 µM) |  | COc1ccc(C2c3[nH]c4ccccc4c3CCN2c2nc(Cl)cc(Cl)n2)cc1 (racemic) | 81.68% |  |  |  |  |  |  |  | 10.1 µg/mL (≈ 23.7 µM) | 5.2 µg/mL (≈ 12.2 µM) | 4.5 µg/mL (≈ 10.6 µM) | 4.2 µg/mL (≈ 9.87 µM) | 9.8 µg/mL (≈ 23 µM) |  |  | 
 | 6 µg/mL (≈ 14.7 µM) |  |  | Cc1ccc(C2c3[nH]c4ccccc4c3CCN2c2nc(Cl)cc(Cl)n2)cc1 (racemic) | 84.15% |  |  |  |  |  | 24.6 µg/mL (≈ 60.1 µM) | 4.09 | 20.2 µg/mL (≈ 49.4 µM) | 28 µg/mL (≈ 68.4 µM) | 21.6 µg/mL (≈ 52.8 µM) | 24.9 µg/mL (≈ 60.8 µM) | 33.7 µg/mL (≈ 82.3 µM) |  |  | 
 |  | 1.74 µg/mL (≈ 4 µM) |  | CN1CCN(c2cc(N3CCN(C)CC3)nc(NCCc3c[nH]c4ccccc34)n2)CC1 | 100% |  |  |  |  |  |  | 10.55 | 21.3 µg/mL (≈ 49 µM) | 35.2 µg/mL (≈ 81 µM) | 33.4 µg/mL (≈ 76.9 µM) | 26 µg/mL (≈ 59.8 µM) | 29.7 µg/mL (≈ 68.3 µM) | 18.4 µg/mL (≈ 42.3 µM) |  | 
 |  | 1.93 µg/mL (≈ 4.24 µM) |  | COc1ccc(C2c3[nH]c4ccccc4c3CCN2c2nc(Cl)cc(Cl)n2)cc1OC (racemic) | 93.06% | inactive | inactive | inactive | inactive | Non-toxic |  | 15.43 |  |  |  |  |  | 29.8 µg/mL (≈ 65.4 µM) |  | 
Not Active |  |  |  | Clc1cc(Cl)nc(N2CCc3c([nH]c4ccccc34)C2c2ccc3c(c2)OCO3)n1 (racemic) | 33.57% |  |  |  |  |  |  |  | 8.9 µg/mL (≈ 20.3 µM) | 4.3 µg/mL (≈ 9.79 µM) | 3.9 µg/mL (≈ 8.88 µM) | 3.3 µg/mL (≈ 7.51 µM) | 8.2 µg/mL (≈ 18.7 µM) |  |  | 
 |  | 4.48 µg/mL (≈ 8.51 µM) |  | COc1ccc(C2c3[nH]c4ccccc4c3CCN2c2nc(N3CCOCC3)cc(N3CCOCC3)n2)cc1 (racemic) | 97.25% |  |  |  |  |  |  | 15.1 | 4.5 µg/mL (≈ 8.54 µM) | 3.9 µg/mL (≈ 7.41 µM) | 5.1 µg/mL (≈ 9.68 µM) | 2.5 µg/mL (≈ 4.75 µM) | 7.8 µg/mL (≈ 14.8 µM) | 67.7 µg/mL (≈ 128 µM) |  | 
 |  |  |  | N=C(N)c1ccc(OCCCCCOc2ccc(C(=N)N)cc2)cc1 [PENTAMIDINE] | 100% |  |  |  |  |  |  |  |  |  |  |  |  | 25.1 µg/mL (≈ 73.9 µM) |  | 
